Measurements from ChEMBL document CHEMBL1139875, “Discovery of 4-aminobutyric acid derivatives possessing anticonvulsant and antinociceptive activities: a hybrid pharmacophore approach” (2007).
Active and inactive are the calls of the source. The rule behind the calls is not given here.

What was measured:
Mus musculus [1] = experiment: Anticonvulsant activity in Swiss Albino mouse at 300 mg/kg, ip after 0.5 hr by scPTZ test; assay type: functional, organism-based; set-up: dose 300 mg/kg
Procedure, shortened: (§1)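 Mice (Swiss, 20-25 g) given i.p. doses of 30, 100 and 300 mg/kg under ADD program protocols, three per group, examined at 0.5 and 4 h in MES, scPTZ, scSTY or scPIC seizure tests. Value is the minimum dose protecting half or more of the mice.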

Rattus norvegicus [2] = species on record: Rattus norvegicus; experiment: Anti-dynamic allodynic effect in Sprague-Dawley rat CCI model assessed as latency to paw withdrawal after 2 hr; assay type: functional
Procedure, shortened: (§2)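 Rats with sciatic nerve chronic constriction injury (pentobarbital 65 mg/kg i.p. anaesthesia), baseline and day 9 testing, then drug per randomization table. After 10 min acclimatization, affected plantar surface stroked mildly with a cotton-bud; paw lift recorded. n = 4; retested 0.5-2.5 h post-dose.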

Rattus norvegicus [3] = experiment: Anti-dynamic allodynia effect in Sprague-Dawley rat SNL model assessed as latency to paw withdrawal 100 mg/kg, ip after 1.5 hrs; assay type: functional; details: route intraperitoneal
Procedure, shortened: (§3)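 Left L5 spinal nerve ligation rats, tested preoperatively and 9 days postoperatively, then given 100 mg/kg i.p. (vehicle 30% v/v PEG 400 in water). After 10 min acclimatization, plantar surface of affected paw stroked mildly with a cotton-bud; paw lift response recorded. n = 4; retested 0.5-2.5 h post-dose.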

Mus musculus [4] = experiment: Anticonvulsant activity in Swiss Albino mouse at 300 mg/kg, ip after 0.5 hr by MES test; assay type: functional, organism-based; set-up: dose 300 mg/kg; procedure, shortened: as §1
Mus musculus [5] = experiment: Neurotoxicity in Swiss Albino mouse at 300 mg/kg, ip after 0.5 hr by rotarod test; assay type: functional, organism-based; set-up: dose 300 mg/kg
Procedure, shortened: (§4)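 Swiss mice (20-25 g) are trained on an accelerating rotorod (10 rpm, 3.2 cm rod), then injected i.p. at 30, 100 or 300 mg/kg, with three per group. Neurotoxicity means failure to keep equilibrium for at least 1 min in each of three trials, checked at 0.5 and 4 h. The value reported is the minimum dose affecting half or more of the mice.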

Rattus norvegicus [6] = experiment: Effect on spontaneous pain in Sprague-Dawley rat CCI model assessed as duration of paw withdrawal at 100 mg/kg, ip after 2.5 hrs; assay type: functional; details: route intraperitoneal
Procedure, shortened: (§5)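 Unilateral CCI of sciatic nerve (Bennett and Xie) in Sprague-Dawley rats under i.p. pentobarbital sodium (65 mg/kg). Spontaneous pain is scored over 5 min after 10 min acclimatization, as cumulative time the ipsilateral paw is held off the floor. Paw lifts from locomotion or repositioning are excluded. Drug is given at 100 mg/kg i.p. with 30% v/v PEG 400 vehicle. Mean ± SEM, n = 4, compared with predrug by ANOVA/Bonferroni.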

Mus musculus [7] = experiment: Analgesic activity in Swiss Albino mouse assessed as number of acetic acid-induced writhing per 30 min after 100 mg/kg, ip; assay type: functional; details: route intraperitoneal
Procedure, shortened: (§6)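 Mice in groups of six dosed i.p. at 100 mg/kg, controls receiving 30% v/v PEG 400 in water. Writhing induced by i.p. 0.1 mL of 3% v/v acetic acid 1 h after drug. Writhes (abdominal stretch with at least one hind limb extended) counted over 30 min; % inhibition calculated. Mean ± SEM, Student's t test.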

Mus musculus [8] = experiment: Anticonvulsant activity in Swiss Albino mouse at 100 mg/kg, ip after 0.5 hr by scSTY test; assay type: functional, organism-based; set-up: dose 100 mg/kg; procedure, shortened: as §1
Mus musculus [9] = experiment: Anticonvulsant activity in Swiss Albino mouse at 300 mg/kg, ip after 0.5 hr by scPIC test; assay type: functional, organism-based; set-up: dose 300 mg/kg; procedure, shortened: as §1
Rattus norvegicus [10] = experiment: Effect on spontaneous pain in Sprague-Dawley rat CCI model assessed as duration of paw withdrawal at 100 mg/kg, ip after 2 hrs; assay type: functional; details: route intraperitoneal; procedure, shortened: as §5
Mus musculus [11] = experiment: Anticonvulsant activity in Swiss Albino mouse at 300 mg/kg, ip after 4 hrs by scSTY test; assay type: functional, organism-based; set-up: dose 300 mg/kg; procedure, shortened: as §1
Rattus norvegicus [12] = experiment: Effect on spontaneous pain in Sprague-Dawley rat CCI model assessed as duration of paw withdrawal at 100 mg/kg, ip after 1.5 hrs; assay type: functional; details: route intraperitoneal; procedure, shortened: as §5
Mus musculus [13] = experiment: Analgesic activity in Swiss Albino mouse assessed as inhibition of acetic acid-induced writhing responses at 100 mg/kg, ip; assay type: functional; details: route intraperitoneal; procedure, shortened: as §6
Rattus norvegicus [14] = species on record: Rattus norvegicus; experiment: Anti-dynamic allodynic effect in Sprague-Dawley rat CCI model assessed as latency to paw withdrawal after 1.5 hr; assay type: functional; procedure, shortened: as §2
Rattus norvegicus [15] = experiment: Anti-dynamic allodynia effect in Sprague-Dawley rat SNL model assessed as latency to paw withdrawal 100 mg/kg, ip after 2.5 hrs; assay type: functional; details: route intraperitoneal; procedure, shortened: as §3
Rattus norvegicus [16] = experiment: Antihyperalgesic effects in Sprague-Dawley rat SNL model assessed as duration of paw withdrawal at 100 mg/kg, ip after 2 hrs, ip; assay type: functional; details: route intraperitoneal
Procedure, shortened: (§7)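 L5 SNL rats (n = 4), dosed 100 mg/kg i.p. (vehicle 30% v/v PEG 400 in water). Pin-prick to midplantar ipsilateral left hindpaw; withdrawal duration, mean of three responses; ≥2 s defined abnormal. Mean ± SEM; one-way ANOVA with Bonferroni versus predrug.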

Rattus norvegicus [17] = experiment: Anti-dynamic allodynia effect in Sprague-Dawley rat SNL model assessed as latency to paw withdrawal 100 mg/kg, ip after 2 hrs; assay type: functional; details: route intraperitoneal; procedure, shortened: as §3
Rattus norvegicus [18] = experiment: Anti-dynamic allodynia effect in Sprague-Dawley rat SNL model assessed as latency to paw withdrawal 100 mg/kg, ip after 0.5 hr; assay type: functional; details: route intraperitoneal; procedure, shortened: as §3
Rattus norvegicus [19] = experiment: Anti-cold allodynia effect in Sprague-Dawley rat SNL model assessed as duration of paw withdrawal 100 mg/kg, ip after 2 hrs; assay type: functional; details: route intraperitoneal
Procedure, shortened: (§8)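 Left L5 spinal nerve ligation under pentobarbital (65 mg/kg i.p.). Allodynic rats dosed i.p. 100 mg/kg, vehicle 30% v/v PEG 400 in water. Acetone (100-200 µL) misted onto midplantar affected paw after 10 min acclimatization; paw withdrawal duration, mean of three samples at least 3 min apart; n = 4 rats.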

Rattus norvegicus [20] = experiment: Antihyperalgesic effects in Sprague-Dawley rat SNL model assessed as duration of paw withdrawal at 100 mg/kg, ip after 2.5 hrs, ip; assay type: functional; details: route intraperitoneal; procedure, shortened: as §7
Rattus norvegicus [21] = experiment: Anti-cold allodynia effect in Sprague-Dawley rat SNL model assessed as duration of paw withdrawal 100 mg/kg, ip after 0.5 hr; assay type: functional; details: route intraperitoneal; procedure, shortened: as §8
Rattus norvegicus [22] = experiment: Antihyperalgesic effects in Sprague-Dawley rat SNL model assessed as duration of paw withdrawal at 100 mg/kg, ip after 1 hr, ip; assay type: functional; details: route intraperitoneal; procedure, shortened: as §7
Mus musculus [23] = experiment: Anticonvulsant activity in Swiss Albino mouse at 300 mg/kg, ip after 4 hrs by scPIC test; assay type: functional, organism-based; set-up: dose 300 mg/kg; procedure, shortened: as §1
Rattus norvegicus [24] = experiment: Effect on spontaneous pain in Sprague-Dawley rat CCI model assessed as duration of paw withdrawal at 100 mg/kg, ip after 0.5 hr; assay type: functional; details: route intraperitoneal
Procedure, shortened: (§9)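 CCI rats (n = 4) dosed 100 mg/kg i.p. (vehicle 30% v/v PEG 400 in water). After 10 min acclimatization in a cage 5 cm above ground, cumulative time the ipsilateral paw was held off the floor over 5 min recorded, excluding locomotion lifts. Mean ± SEM; ANOVA/Bonferroni versus predrug.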

Mus musculus [25] = experiment: Anticonvulsant activity in Swiss Albino mouse at 300 mg/kg, ip after 4 hrs by MES test; assay type: functional, organism-based; set-up: dose 300 mg/kg; procedure, shortened: as §1
Rattus norvegicus [26] = experiment: Anti-cold allodynia effect in Sprague-Dawley rat SNL model assessed as duration of paw withdrawal 100 mg/kg, ip after 1.5 hrs; assay type: functional; details: route intraperitoneal; procedure, shortened: as §8
Rattus norvegicus [27] = species on record: Rattus norvegicus; experiment: Anti-dynamic allodynic effect in Sprague-Dawley rat CCI model assessed as latency to paw withdrawal after 0.5 hr; assay type: functional; procedure, shortened: as §2
Rattus norvegicus [28] = experiment: Anti-cold allodynia effect in Sprague-Dawley rat SNL model assessed as duration of paw withdrawal 100 mg/kg, ip after 2.5 hrs; assay type: functional; details: route intraperitoneal; procedure, shortened: as §8
Rattus norvegicus [29] = species on record: Rattus norvegicus; experiment: Anti-dynamic allodynic effect in Sprague-Dawley rat CCI model assessed as latency to paw withdrawal after 1 hr; assay type: functional; procedure, shortened: as §2
Rattus norvegicus [30] = experiment: Antihyperalgesic effects in Sprague-Dawley rat SNL model assessed as duration of paw withdrawal at 100 mg/kg, ip after 1.5 hrs, ip; assay type: functional; details: route intraperitoneal; procedure, shortened: as §7
Rattus norvegicus [31] = experiment: Anti-dynamic allodynia effect in Sprague-Dawley rat SNL model assessed as latency to paw withdrawal 100 mg/kg, ip after 1 hr; assay type: functional; details: route intraperitoneal; procedure, shortened: as §3
Rattus norvegicus [32] = experiment: Effect on spontaneous pain in Sprague-Dawley rat CCI model assessed as duration of paw withdrawal at 100 mg/kg, ip after 1 hr; assay type: functional; details: route intraperitoneal; procedure, shortened: as §9
Mus musculus [33] = experiment: Neurotoxicity in Swiss Albino mouse at 300 mg/kg, ip after 4 hrs by rotarod test; assay type: functional, organism-based; set-up: dose 300 mg/kg; procedure, shortened: as §4
Rattus norvegicus [34] = experiment: Anti-cold allodynia effect in Sprague-Dawley rat SNL model assessed as duration of paw withdrawal 100 mg/kg, ip after 1 hrs; assay type: functional; details: route intraperitoneal; procedure, shortened: as §8
Rattus norvegicus [35] = experiment: Antihyperalgesic effects in Sprague-Dawley rat SNL model assessed as duration of paw withdrawal at 100 mg/kg, ip after 0.5 hr, ip; assay type: functional; details: route intraperitoneal; procedure, shortened: as §7
Rattus norvegicus [36] = species on record: Rattus norvegicus; experiment: Anti-dynamic allodynic effect in Sprague-Dawley rat CCI model assessed as latency to paw withdrawal after 2.5 hr; assay type: functional; procedure, shortened: as §2

With `C/C(=N\NC(=O)NCCCC(=O)O)c1ccccc1` the Activity (Mus musculus [1]) was “inactive”, the Activity (Rattus norvegicus [2]) was 12.1 s and the Activity (Rattus norvegicus [3]) was 9.2 s. The Activity (Mus musculus [4]) was “inactive”, the Activity (Mus musculus [5]) was “inactive” and the Activity (Rattus norvegicus [6]) was 10.6 s. The Activity (Mus musculus [7]) was 33.7, the Activity (Mus musculus [8]) was “Active” and the Activity (Mus musculus [9]) was “Active”. For the same compound, the Activity (Rattus norvegicus [10]) was 12.9 s, the Activity (Mus musculus [11]) was “Active” and the Activity (Rattus norvegicus [12]) was 18.3 s. For the same compound, the inhibition in vivo at 100 mg/kg (Mus musculus [13]) was 82%, the Activity (Rattus norvegicus [14]) was 13.3 s and the Activity (Rattus norvegicus [15]) was 11.88 s. It also gave an Activity (Rattus norvegicus [16]) of 16.7 s, an Activity (Rattus norvegicus [17]) of 12.2 s and an Activity (Rattus norvegicus [18]) of 8.7 s. The Activity (Rattus norvegicus [19]) was 10.9 s, the Activity (Rattus norvegicus [20]) was 17.3 s and the Activity (Rattus norvegicus [21]) was 17.9 s. For the same compound, the Activity (Rattus norvegicus [22]) was 27.6 s, the Activity (Mus musculus [23]) was “Active” and the Activity (Rattus norvegicus [24]) was 13.2 s. The Activity (Mus musculus [25]) was “inactive”, the Activity (Rattus norvegicus [26]) was 11.7 s and the Activity (Rattus norvegicus [27]) was 14.8 s. It also gave an Activity (Rattus norvegicus [28]) of 4.8 s, an Activity (Rattus norvegicus [29]) of 10.2 s and an Activity (Rattus norvegicus [30]) of 18.7 s. For the same compound, the Activity (Rattus norvegicus [31]) was 7.2 s, the Activity (Rattus norvegicus [32]) was 18.8 s and the Activity (Mus musculus [33]) was “inactive”. For the same compound, the Activity (Rattus norvegicus [34]) was 12.8 s, the Activity (Rattus norvegicus [35]) was 23.2 s and the Activity (Rattus norvegicus [36]) was 14.5 s.
